According to ChEMBL document CHEMBL5724801, “EUbOPEN Chemogenomics Library - Multiplex” (2024):
Several values for one entry are separate records, joined by “and”; a condition that tells them apart may be missing. Equal entries are not always repeated.

Key:
HEK-293T = experiment: Multiplex assay against HEK293T; format: toxicity, cell-based; conditions: human
Procedure, shortened: (§1)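 Cells stained live at seeding with Hoechst33342, BioTracker Green Microtubule Cytoskeleton Dye, MitoTracker Red and Annexin V Alexa Fluor 680 were imaged on a CQ1 microscope at 37°C and 5% CO2 after compound addition. Their classification by CellPathfinder machine-learning gating ran from Hoechst high-intensity objects versus normal cells, to healthy, pyknosed or fragmented nuclei among normal cells, to mitotic or apoptotic among pyknosed cells. Tubulin, mitochondrial-mass and membrane-permeability phenotypes are per cents of healthy-nucleus cells.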

U2OS = experiment: Multiplex assay against U2OS; format: toxicity, cell-based; conditions: human; procedure, shortened: as §1
[1] = 24 h, 10 µM, compound concentration 10 uM
[2] = 48 h, 1 µM, compound concentration 1 uM
[3] = 48 h, 10 µM, compound concentration 10 uM
[4] = 12 h, 1 µM, compound concentration 1 uM
[5] = 12 h, 10 µM, compound concentration 10 uM
[6] = 24 h, 1 µM, compound concentration 1 uM

SMILES: CC(C)CNc1nc(N2CCN(CC3CCCOC3)CC2)ncc1C(=O)NCc1ccccc1 (stereo not drawn)
- Population Hoechst High Intensity Objects (%) (HEK-293T; [1]): 0.61% and 0%
- Population Membrane Permeable-Phenotype (%) (HEK-293T; [1]): 0%
- Population Mitochondria Different-Phenotype (%) (HEK-293T; [1]): 72.86% and 75%
- Population Mitotic Cells (%) (HEK-293T; [1]): 40.59% and 28.32%
- Population Normal (%) (HEK-293T; [1]): 99.39% and 100%
- Population Pyknosed Nuclei (%) (HEK-293T; [1]): 52.15% and 80.14%
- Population Tubulin-Different-Phenotype (%) (HEK-293T; [1]): 90.71% and 75%
- Total Cell Count (HEK-293T; [1]): 328 and 141
- Population Apoptotic (%) (HEK-293T; [2]): 7.95% and 20.65%
- Population Fragmented Nuclei (%) (HEK-293T; [2]): 1.03% and 6.84%
- Population Healthy Nuclei (%) (HEK-293T; [2]): 83.45% and 44.74%
- Population Hoechst High Intensity Objects (%) (HEK-293T; [2]): 0%
- Population Membrane Permeable-Phenotype (%) (HEK-293T; [2]): 2.71% and 1.18%
- Population Mitochondria Different-Phenotype (%) (HEK-293T; [2]): 49.88% and 61.18%
- Population Mitotic Cells (%) (HEK-293T; [2]): 92.05% and 79.35%
- Population Normal (%) (HEK-293T; [2]): 100%
- Population Apoptotic (%) (HEK-293T; [3]): 64.8% and 78.16%
- Population Fragmented Nuclei (%) (HEK-293T; [3]): 2.93% and 2.01%
- Population Healthy Nuclei (%) (HEK-293T; [3]): 60.41% and 39.6%
- Population Hoechst High Intensity Objects (%) (HEK-293T; [3]): 0.87% and 1.32%
- Population Membrane Permeable-Phenotype (%) (HEK-293T; [3]): 0.97% and 3.39%
- Population Mitochondria Different-Phenotype (%) (HEK-293T; [3]): 96.6% and 88.14%
- Population Mitotic Cells (%) (HEK-293T; [3]): 35.2% and 21.84%
- Population Normal (%) (HEK-293T; [3]): 99.13% and 98.68%
- Population Pyknosed Nuclei (%) (HEK-293T; [3]): 36.66% and 58.39%
- Population Tubulin-Different-Phenotype (%) (HEK-293T; [3]): 73.3% and 91.53%
- Total Cell Count (HEK-293T; [3]): 344 and 151
- Population Apoptotic (%) (U2OS; [4]): 35.29% and 54.55%
- Population Fragmented Nuclei (%) (U2OS; [4]): 1.32% and 3.94%
- Population Healthy Nuclei (%) (U2OS; [4]): 85.22% and 78.74%
- Population Hoechst High Intensity Objects (%) (U2OS; [4]): 0%
- Population Membrane Permeable-Phenotype (%) (U2OS; [4]): 0.93% and 5%
- Population Mitotic Cells (%) (U2OS; [4]): 64.71% and 45.45%
- Population Normal (%) (U2OS; [4]): 100%
- Population Pyknosed Nuclei (%) (U2OS; [4]): 13.46% and 17.32%
- Population Tubulin-Different-Phenotype (%) (U2OS; [4]): 3.1% and 1%
- Total Cell Count (U2OS; [4]): 379 and 127
- Population Apoptotic (%) (U2OS; [5]): 51.14% and 36.59%
- Population Fragmented Nuclei (%) (U2OS; [5]): 1.76% and 7.28%
- Population Healthy Nuclei (%) (U2OS; [5]): 72.35% and 65.56%
- Population Hoechst High Intensity Objects (%) (U2OS; [5]): 0%
- Population Membrane Permeable-Phenotype (%) (U2OS; [5]): 22.36% and 30.3%
- Population Mitochondria Different-Phenotype (%) (U2OS; [5]): 72.36% and 89.9%
- Population Mitotic Cells (%) (U2OS; [5]): 48.86% and 63.41%
- Population Normal (%) (U2OS; [5]): 100%
- Population Pyknosed Nuclei (%) (U2OS; [5]): 25.88% and 27.15%
- Population Tubulin-Different-Phenotype (%) (U2OS; [5]): 97.15% and 94.95%
- Total Cell Count (U2OS; [5]): 340 and 151
- Population Apoptotic (%) (U2OS; [6]): 43.1% and 31.82%
- Population Fragmented Nuclei (%) (U2OS; [6]): 1.29% and 7.91%
- Population Healthy Nuclei (%) (U2OS; [6]): 86.27% and 76.26%
- Population Hoechst High Intensity Objects (%) (U2OS; [6]): 0.21% and 0%
- Population Membrane Permeable-Phenotype (%) (U2OS; [6]): 2.49% and 9.43%
- Population Mitotic Cells (%) (U2OS; [6]): 56.9% and 68.18%
- Population Normal (%) (U2OS; [6]): 99.79% and 100%
- Population Pyknosed Nuclei (%) (U2OS; [6]): 12.45% and 15.83%
- Population Tubulin-Different-Phenotype (%) (U2OS; [6]): 3.98% and 4.72%
- Population Apoptotic (%) (U2OS; [1]): 71.3% and 64%
- Population Fragmented Nuclei (%) (U2OS; [1]): 3.28% and 4.55%
- Population Healthy Nuclei (%) (U2OS; [1]): 67.21% and 62.99%
- Population Hoechst High Intensity Objects (%) (U2OS; [1]): 0%
- Population Membrane Permeable-Phenotype (%) (U2OS; [1]): 17.07% and 18.56%
- Population Mitochondria Different-Phenotype (%) (U2OS; [1]): 81.3% and 91.75%
- Population Mitotic Cells (%) (U2OS; [1]): 28.7% and 36%
- Population Normal (%) (U2OS; [1]): 100%
- Population Pyknosed Nuclei (%) (U2OS; [1]): 29.51% and 32.47%
- Population Tubulin-Different-Phenotype (%) (U2OS; [1]): 97.15% and 93.81%
- Total Cell Count (U2OS; [1]): 366 and 154
- Population Apoptotic (%) (U2OS; [2]): 58.06% and 46.43%
- Population Fragmented Nuclei (%) (U2OS; [2]): 2.14% and 3.47%
- Population Healthy Nuclei (%) (U2OS; [2]): 86.13% and 80.35%
- Population Hoechst High Intensity Objects (%) (U2OS; [2]): 0%
- Population Membrane Permeable-Phenotype (%) (U2OS; [2]): 1.02% and 4.32%
- Population Mitotic Cells (%) (U2OS; [2]): 41.94% and 53.57%
- Population Normal (%) (U2OS; [2]): 100%
- Population Pyknosed Nuclei (%) (U2OS; [2]): 11.73% and 16.18%
- Population Tubulin-Different-Phenotype (%) (U2OS; [2]): 2.64% and 6.47%
- Population Apoptotic (%) (U2OS; [3]): 80.41% and 90%
- Population Fragmented Nuclei (%) (U2OS; [3]): 7.04% and 6.08%
- Population Healthy Nuclei (%) (U2OS; [3]): 55.78% and 60.14%
- Population Hoechst High Intensity Objects (%) (U2OS; [3]): 0%
- Population Membrane Permeable-Phenotype (%) (U2OS; [3]): 13.06% and 17.98%
- Population Mitochondria Different-Phenotype (%) (U2OS; [3]): 79.28% and 93.26%
- Population Mitotic Cells (%) (U2OS; [3]): 19.59% and 10%
- Population Normal (%) (U2OS; [3]): 100%
- Population Pyknosed Nuclei (%) (U2OS; [3]): 37.19% and 33.78%
- Population Tubulin-Different-Phenotype (%) (U2OS; [3]): 96.4% and 88.76%
- Total Cell Count (U2OS; [3]): 398 and 148
